Experimental data gathered from unrelated publications.
Target: Sodium-dependent noradrenaline transporter (SLC6A2, Homo sapiens, UniProt P23975)

`O[C@@H]1[C@H](O)[C@@H]2C[C@@H]2[C@H]1n1cnc2c(NCc3cccc(Cl)c3)nc(C#Cc3ccccc3)nc21` has an inhibition of 34% (ligand displacement; radioligand; 10 µM).
The inhibition of `Clc1ccc(C(c2ccc(Cl)cc2)c2nnnn2CCCN2CCC(Cc3ccccc3)CC2)cc1` is reported as 8.36% (transporter uptake; inhibitor; HEK293; 1 µM).
`O[C@@H]1[C@H](O)[C@@H]2C[C@@H]2[C@H]1n1cnc2c(NCc3cccc(Cl)c3)ncnc21` gave an inhibition of 35% (ligand displacement; radioligand; 10 µM).
For `CCCNc1nc2ccccc2n1Cc1ccc(Cl)cc1`, the inhibition was 21.9% (ligand displacement; 10 µM).
With `O=C1N=C(N2CCCCN2)S/C1=C\c1ccc(F)cc1O` the inhibition was less than 10% (ligand displacement; radioligand; 10 µM).
For `CN1CCN(CCCOc2ccc(=O)n(-c3ccc(Cl)c(Cl)c3)n2)CC1`, the inhibition was 14.4% (ligand displacement; 1 µM).
The inhibition of `CCN(Cc1ccccc1C(F)(F)F)C(=O)C1CCN(S(=O)(=O)c2ccc3[nH]ncc3c2)CC1` is reported as 20% (ligand displacement; radioligand; 10 µM).
For `Nc1ccc(-c2ccncc2)cc1NC(=O)N1CCCC1`, the inhibition was 15% (cell-free assay; 10 µM).
With `c1ccc(CCCC2CCN(CCCCn3nnnc3C(c3ccccc3)c3ccccc3)CC2)cc1` the inhibition was 73.9% (transporter uptake; inhibitor; HEK293; 1 µM).
For `COc1cc(NC(C)=O)c(Cl)cc1C(=O)Nc1nccs1`, the inhibition was 1.8% (cell-free assay; 10 µM).
`Clc1ccc(C(c2ccc(Cl)cc2)c2nnnn2CCCCN2CCC(Cc3ccccc3)CC2)cc1` gave an inhibition of 68.8% (transporter uptake; inhibitor; HEK293; 1 µM).
With `O=C(Nc1ccc(S(=O)(=O)N2CCC(Cl)CC2)cc1)c1ccc([N+](=O)[O-])o1` the inhibition was 28% (ligand displacement; radioligand; 10 µM).
